From ChEMBL document CHEMBL1629579, “Correlating echinocandin MIC and kinetic inhibition of fks1 mutant glucan synthases for Candida albicans: implications for interpretive breakpoints” (Antimicrob Agents Chemother, 2009)
In brackets after ≈: the same amount, converted by molar mass.

Tests used:
Candida albicans [1] = experiment: Antimicrobial activity against Candida albicans 5415 harboring FKS1 T1933C mutant gene and FKS1 hotspot1 S645P mutant gene by M27-A3 method in presence of 50% human serum; format: functional
Summary of the method: (§1)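 Broth microdilution per CLSI M27-A3 in RPMI 1640, done in triplicate on three separate days. Each strain was tested with and without 50% human serum. C. krusei ATCC 6258 and C. parapsilosis ATCC 22019 served as QC strains. Arithmetic means are reported, and geometric means were used for comparison.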

Candida albicans [2] = experiment: Antimicrobial activity against Candida albicans A15 harboring FKS1 T1933Y mutant gene and FKS1 hotspot1 S645S/P mutant gene by M27-A3 method in presence of 50% human serum; format: functional; summary of the method: as §1
[3] = Inhibition of Candida albicans 89 1,3-beta-D-glucan synthase subunit FKS1p C1934A mutant
Summary of the method: (§2)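 Enzyme is product-entrapped 1,3-β-D-glucan synthase, enriched from membranes of each strain grown at 37°C with shaking in YPD broth to early stationary phase. Filtration polymerization assay uses [3H]UDPG, started by adding enzyme and run 60 min at 25°C. Echinocandins are added as serial dilutions, with 1% DMSO controls for anidulafungin. IC50 is from a variable-slope sigmoidal fit; values are triplicate arithmetic means.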

Candida albicans [4] = experiment: Activity at Candida albicans 36082 1,3-beta-D-glucan synthase subunit FKS1p
Summary of the method: (§3)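 Glucan synthase from cells grown at 37°C with vigorous shaking to early stationary phase in YPD. Membrane enzyme enriched by product entrapment. Serial echinocandin dilutions; ANF controls held 1% DMSO. Reaction started by adding enzyme, run 60 min at 25°C in a filtration polymerization assay, stopped on ice. IC50 from a variable-slope sigmoidal fit; means of three repetitions on separate days.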

Candida albicans [5] = experiment: Antimicrobial activity against Candida albicans 149 harboring FKS1 G1942T mutant gene and FKS1 hotspot1 D648Y mutant gene by M27-A3 method in presence of 50% human serum; format: functional; summary of the method: as §1
[6] = Inhibition of Candida albicans 90028 1,3-beta-D-glucan synthase subunit FKS1p; summary of the method: as §2
Candida albicans [7] = experiment: Antimicrobial activity against Candida albicans 3795 by M27-A3 method; format: functional
Summary of the method: (§4)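 Broth microdilution per CLSI M27-A3 in RPMI 1640, with and without 50% human serum, in triplicate. C. krusei ATCC 6258 and C. parapsilosis ATCC 22019 served as quality-control strains. MIC reported as arithmetic mean of three repetitions on separate days.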

Candida albicans [8] = experiment: Antimicrobial activity against Candida albicans 85 harboring FKS1 C1934T mutant gene and FKS1 hotspot1 S645F mutant gene by M27-A3 method in presence of 50% human serum; format: functional; summary of the method: as §1
Candida albicans [9] = experiment: Antimicrobial activity against Candida albicans 36082 by M27-A3 method; format: functional; summary of the method: as §4
Candida albicans [10] = experiment: Antimicrobial activity against Candida albicans 3107 by M27-A3 method in presence of 50% human serum; format: functional; summary of the method: as §1
Candida albicans [11] = experiment: Activity at Candida albicans 90 1,3-beta-D-glucan synthase subunit FKS1p G4082R mutant
Summary of the method: (§5)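 Product-entrapped 1,3-β-D-glucan synthase from cells grown in YPD at 37°C to early stationary phase. Wells held 50 mM HEPES pH 7.5, 10% glycerol, 1.5 mg/ml BSA, 25 mM KF, 1 mM EDTA, 25 μM GTP-γ-S, 1 μg enzyme and [3H]UDPG (0.015–2 mM). Reactions ran 60 min at 25°C. Vmax and Km came from Lineweaver-Burke plots, in triplicate.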

Candida albicans [12] = experiment: Antimicrobial activity against Candida albicans 194 harboring FKS1 C1934T/G4082R mutant gene and FKS1 hotspot1 S645F mutant gene and FKS1 hotspot2 R1361R/H mutant gene by M27-A3 method; format: functional; summary of the method: as §1
Candida albicans [13] = experiment: Antimicrobial activity against Candida albicans 89 harboring FKS1 C1934A mutant gene and FKS1 hotspot1 S645Y mutant gene by M27-A3 method; format: functional; summary of the method: as §1
Candida albicans [14] = experiment: Antimicrobial activity against Candida albicans 205 harboring FKS1 T1933C mutant gene and FKS1 hotspot1 S645P mutant gene by M27-A3 method; format: functional; summary of the method: as §1
Candida albicans [15] = experiment: Activity at Candida albicans 3107 1,3-beta-D-glucan synthase subunit FKS1p; summary of the method: as §3
[16] = Inhibition of Candida albicans 177 1,3-beta-D-glucan synthase subunit FKS1p T1922C mutant; summary of the method: as §2
[17] = Inhibition of Candida albicans 194 1,3-beta-D-glucan synthase subunit FKS1p C1934T/G4082R mutant; summary of the method: as §2
Candida albicans [18] = experiment: Activity at Candida albicans 119 1,3-beta-D-glucan synthase subunit FKS1p T1921C mutant; summary of the method: as §5
Candida albicans [19] = experiment: Activity at Candida albicans 2762 1,3-beta-D-glucan synthase subunit FKS1p T1922C mutant; summary of the method: as §5
Candida albicans [20] = experiment: Activity at Candida albicans 85 1,3-beta-D-glucan synthase subunit FKS1p C1934T mutant; summary of the method: as §5
Candida albicans [21] = experiment: Antimicrobial activity against Candida albicans SC5314 by M27-A3 method; format: functional; summary of the method: as §4
Candida albicans [22] = experiment: Antimicrobial activity against Candida albicans 90028 by M27-A3 method in presence of 50% human serum; format: functional; summary of the method: as §1
Candida albicans [23] = experiment: Activity at Candida albicans A15-10 1,3-beta-D-glucan synthase subunit FKS1p T1933C mutant
[24] = Inhibition of Candida albicans 149 1,3-beta-D-glucan synthase subunit FKS1p G1942T mutant; summary of the method: as §2
Candida albicans [25] = experiment: Activity at Candida albicans 121 1,3-beta-D-glucan synthase subunit FKS1p G4082A mutant; summary of the method: as §5
[26] = Inhibition of Candida albicans 122 1,3-beta-D-glucan synthase subunit FKS1p C1946A mutant; summary of the method: as §2
Candida albicans [27] = experiment: Antimicrobial activity against Candida albicans 121 harboring FKS1 G4082A mutant gene and FKS1 hotspot2 R1361H mutant gene by M27-A3 method; format: functional; summary of the method: as §1
Candida albicans [28] = experiment: Antimicrobial activity against Candida albicans 89 harboring FKS1 C1934A mutant gene and FKS1 hotspot1 S645Y mutant gene by M27-A3 method in presence of 50% human serum; format: functional; summary of the method: as §1
[29] = Inhibition of Candida albicans 121 1,3-beta-D-glucan synthase subunit FKS1p G4082A mutant; summary of the method: as §2
Candida albicans [30] = experiment: Activity at Candida albicans 90028 1,3-beta-D-glucan synthase subunit FKS1p; summary of the method: as §3
[31] = Inhibition of Candida albicans 3107 1,3-beta-D-glucan synthase subunit FKS1p; summary of the method: as §2
Candida albicans [32] = experiment: Activity at Candida albicans 5415 1,3-beta-D-glucan synthase subunit FKS1p T1933C mutant; summary of the method: as §5
Candida albicans [33] = experiment: Activity at Candida albicans 205 1,3-beta-D-glucan synthase subunit FKS1p T1933C mutant; summary of the method: as §5

## CC[C@H](C)C[C@H](C)CCCCCCCCC(=O)N[C@H]1C[C@@H](O)[C@@H](NCCN)NC(=O)[C@@H]2[C@@H](O)CCN2C(=O)[C@H]([C@H](O)CCN)NC(=O)[C@H]([C@H](O)[C@@H](O)c2ccc(O)cc2)NC(=O)[C@@H]2C[C@@H](O)CN2C(=O)[C@H]([C@@H](C)O)NC1=O [CASPOFUNGIN]
Candida albicans [1]
  MIC: 8 µg/mL
Candida albicans [2]
  MIC: 8 µg/mL
[3]
  IC50: 2.075 µg/mL (≈ 1.9 µM)
  Ki: 0.86 µg/mL (≈ 0.787 µM)
Candida albicans [4]
  Km: 89 µM
  Vmax: 5.87 nmol/min
Candida albicans [5]
  MIC: 4 µg/mL
[6]
  IC50: 0.0005 µg/mL (≈ 0.000457 µM)
  Ki: 0.00046 µg/mL (≈ 0.000421 µM)
Candida albicans [7]
  MIC: 0.33 µg/mL (≈ 0.302 µM)
Candida albicans [8]
  MIC: 8 µg/mL
Candida albicans [9]
  MIC: 0.21 µg/mL (≈ 0.192 µM)
Candida albicans [10]
  MIC: 0.33 µg/mL
Candida albicans [11]
  Km: 31 µM
  Vmax: 2.36 nmol/min
Candida albicans [12]
  MIC: 4 µg/mL (≈ 3.66 µM)
Candida albicans [13]
  MIC: 8 µg/mL (≈ 7.32 µM)
Candida albicans [14]
  MIC: 8 µg/mL (≈ 7.32 µM)
Candida albicans [15]
  Km: 102 µM
  Vmax: 6.04 nmol/min
[16]
  IC50: 1.091 µg/mL (≈ 0.998 µM)
  Ki: 1.8176 µg/mL (≈ 1.66 µM)
[17]
  IC50: 0.5307 µg/mL (≈ 0.485 µM)
  Ki: 0.46689 µg/mL (≈ 0.427 µM)
Candida albicans [18]
  Km: 54 µM
  Vmax: 2.54 nmol/min
Candida albicans [19]
  Km: 108 µM
  Vmax: 3.57 nmol/min
Candida albicans [20]
  Km: 25 µM
  Vmax: 1.83 nmol/min
Candida albicans [21]
  MIC: 0.42 µg/mL (≈ 0.384 µM)
Candida albicans [22]
  MIC: 0.25 µg/mL
Candida albicans [23]
  Km: 91 µM
  Vmax: 3.26 nmol/min
[24]
  IC50: 0.06822 µg/mL (≈ 0.0624 µM)
  Ki: 0.2 µg/mL (≈ 0.183 µM)
Candida albicans [25]
  Km: 129 µM
  Vmax: 4.41 nmol/min
[26]
  IC50: 0.08266 µg/mL (≈ 0.0756 µM)
  Ki: 0.29167 µg/mL (≈ 0.267 µM)
Candida albicans [27]
  MIC: 2 µg/mL (≈ 1.83 µM)
Candida albicans [28]
  MIC: 8 µg/mL
[29]
  IC50: 0.03372 µg/mL (≈ 0.0308 µM)
  Ki: 0.308 µg/mL (≈ 0.282 µM)
Candida albicans [30]
  Km: 67 µM
  Vmax: 4.71 nmol/min
[31]
  Ki: 0.00879 µg/mL (≈ 0.00804 µM)
Candida albicans [32]
  Km: 98 µM
  Vmax: 3.12 nmol/min
Candida albicans [33]
  Km: 116 µM
  Vmax: 5.54 nmol/min
